# Source: PubChem
# MITF act: activators of MITF-driven TRPM1 promoter reporter, primary screen, cell-based, SK-MEL-5, luciferase, single point; SK-MEL-5 TRPM1-promoter luciferase, 24 h; % of positive control, neutral wells = 0; activation, % at 12.5 µM; hit rate 0.75% among 300,000;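 active = mean activation of at least 80% with every replicate also reaching 80%; inconclusive = mean reaches 80% but some replicate falls short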;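 also: 0% = neutral control wells and 100% = parthenolide positive control wells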
# SR-BI DiI inh: inhibitors of SR-BI mediated HDL lipid uptake, primary screen, ldlA[mSR-BI] cells, fluorescence, single point | Scavenger receptor class B member 1 (Mus musculus), Q61009 | ldlA[mSR-BI] CHO cells, DiI-HDL uptake fluorescence, 3 h | inhibition, % at 12.5 µM | hit rate 0.96% among 320,000;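 active = mean replicate inhibition of at least 70% and a set share of replicates each scoring 70 or more; inconclusive = meets just one of the two criteria; inactive = fails both criteria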;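 also: 0% = median of neutral control wells and 100% = median of positive control wells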
# Target sequence (Q61009 whole entry, looked up): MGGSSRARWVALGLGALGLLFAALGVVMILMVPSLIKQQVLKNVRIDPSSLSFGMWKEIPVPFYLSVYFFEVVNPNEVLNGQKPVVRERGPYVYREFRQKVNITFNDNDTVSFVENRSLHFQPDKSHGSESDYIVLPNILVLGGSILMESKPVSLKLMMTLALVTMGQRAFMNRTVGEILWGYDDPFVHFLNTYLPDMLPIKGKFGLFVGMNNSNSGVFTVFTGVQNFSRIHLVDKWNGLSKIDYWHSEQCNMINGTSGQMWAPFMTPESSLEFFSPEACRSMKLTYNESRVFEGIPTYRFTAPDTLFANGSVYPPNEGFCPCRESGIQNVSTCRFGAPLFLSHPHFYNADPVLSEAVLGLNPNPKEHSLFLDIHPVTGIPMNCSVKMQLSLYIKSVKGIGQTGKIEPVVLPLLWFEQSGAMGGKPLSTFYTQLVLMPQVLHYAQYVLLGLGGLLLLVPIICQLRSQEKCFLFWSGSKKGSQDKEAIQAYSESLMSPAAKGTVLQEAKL
# HSF-1 act: HSF-1 activators, primary screen, NIH3T3-HGL cells, MG132 stress, luminescence, single point; activation, % at 9 µM; NIH3T3-HGL HSF-1 luciferase reporter, 8 h; 100% = twice DMSO control signal; hit rate 1.7% among 300,000;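 active = mean replicate activation of at least 50% with a set share of replicates each reaching 50%; inconclusive = only one of those two conditions met; inactive = mean below 50% and too few replicates reaching it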;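 also: 0% = median of the neutral control wells and 100% = twice that signal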
# Wnt act: Wnt/beta-catenin pathway activators, primary screen, cell-based, plate reader, single point. Wnt/beta-catenin reporter cell assay, activator. activation, % at 9.35 µM. hit rate 1.2% among 300,000. AID 743398, 2014; in the data active = activation above about 30%, passing the limit was not always enough; inconclusive = no clear call, values can overlap the other calls;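 also: 0% = neutral control wells and 100% = positive control wells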
# SR-BI DiI-HDL act: activators of SR-BI mediated DiI-HDL uptake, primary screen, ldlA[mSR-BI] CHO cells, DiI fluorescence; 3 h; 100 = double the neutral-control signal; activation, % at 12.5 µM; hit rate 0.096% among 320,000;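 active = mean replicate activation of at least 60% and every replicate at or above 60%; inconclusive = mean or all-replicate condition met, but not both; inactive = mean below 60% and not all replicates reaching 60%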;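 also: 0% = median plate neutral-control signal and 100% = twice that signal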
#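 Test system: SR-BI-overexpressing, LDLR-lacking CHO cells. Measured by: DiI fluorescence, bottom read. Medium: Ham's F12 with 0.5% BSA, HEPES 25 mM, pH 7.4. Timing: 3 h uptake period with compound, 37 °C.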
# * = called active by the depositor; ? = inconclusive; nt = no result shown. Hits are enriched below; roughly 3.6% of the tested compounds scored in any of these assays.
SMILES,MITF act,SR-BI DiI inh,HSF-1 act,Wnt act,SR-BI DiI-HDL act
COc1cc2ccccc2cc1C(=O)Nc1ccccc1Cl,36,50,93*,45*,-50
N/C(=N\OC(=O)COc1ccc(Br)cc1Cl)c1ccccn1,14,-13,51*,nt,13
Cc1nnc(NC(=O)c2cccc(S(=O)(=O)N3CCCC3)c2)s1,-8,-9,8,1,9
CCc1nc2ccc(C(=O)NCCCN(C)C)cn2c1N(CC)CCOC,nt,nt,nt,-4,nt
COCCn1c(C)cc(C(=O)Cn2nc(C(=O)O)c3ccccc3c2=O)c1C,22,-13,-30,5,13
O=C(Nc1ccc(C#Cc2ccccc2)cc1)C1CC1,nt,31,82*,nt,-31
COc1nc(C)ccc1-c1noc(-c2ccccn2)n1,66,-4,33,17,4
COc1cccc(NC(=O)NCc2ccccn2)c1,3,-2,6,37*,2
CCOc1ccccc1NC(=O)NC1CCCc2ccccc21 (stereo not given),1,79*,5,1,-79
CCN(CC(=O)NCc1ccc(Cl)cc1)S(=O)(=O)c1ccc(F)cc1,6,-7,0,0,7
Cc1csc(NC(=O)Cc2c[nH]c3ccccc23)n1,93*,-3,63*,nt,3
CCCCN1CC(COCc2ccccc2)Oc2cccc(N3CCCCC3)c2S1(=O)=O (stereo not given),nt,nt,nt,-3,nt
COc1ccc(C(=O)C2CCN(C(=S)NCCc3ccc(OC)c(OC)c3)CC2)cc1,-1,67,22,-1,-67
Cc1ccccc1S(=O)(=O)N(C)C[C@@H]1OCc2cn(nn2)CCCC(=O)N([C@@H](C)CO)C[C@H]1C,nt,nt,nt,-2,nt
CCOC(=O)C[C@@H]1OC[C@H](CO)N1S(=O)(=O)c1ccc(C)cc1,nt,nt,nt,0,nt
COc1ccccc1CNc1nc(=S)[nH]c2cc(OC)c(OC)cc12,-8,8,24,-1,-8
C=CCc1c(C)nc(-c2ccccc2)nc1Nc1ccccc1O,8,101*,nt,-3,-101
C=CS(=O)(=O)c1c2cc(OC)ccc2nc2ccc(OC)cc12,nt,24,nt,458*,-24
COc1ccc(N=C(C)C2=C(O)c3ccccc3C2=O)cc1,11,-13,67*,58*,13
Cc1ccc(N=Cc2sc(O)c3ccccc23)c(C)c1,nt,44,17,0,-44
O=C(NCC1CCCO1)c1[nH]c(C(F)(F)F)nc1-c1ccccc1 (stereo not given),nt,nt,nt,-2,nt
CCCc1cc(=O)oc2cc(OCC(=O)N3C[C@H]4C[C@@H](C3)c3cccc(=O)n3C4)c(Cl)cc12,-10,-13,57*,-2,13
COc1ccc(NC(=O)COc2ccc(/C=N/NC(=O)c3cccnc3)cc2OC)cc1,41,20,nt,3,-20
O=C(NC1CCCCC1)c1cc(-c2cccc(Cl)c2)on1,95*,nt,38,17,nt
CC(C)NC1=C(Cl)C(=O)c2ccccc2C1=O,-78,-23,70*,nt,23
SMILES,MITF act,SR-BI DiI inh,HSF-1 act,Wnt act,SR-BI DiI-HDL act
CCC(C)NC(=O)CC(C)C (stereo not given),-6,9,13,0,-9
Cc1ncsc1C(=O)Nc1nc2c(s1)CCCC2,7,3,20,24,-3
O=C(NCc1ccccc1)[C@@H]1CCCN1C(=O)[C@H]1CCCN1C(=O)N1CCCCC1,nt,nt,nt,-5,nt
Oc1ccc(C[C@H]2CN([C@@H](Cc3ccc(O)cc3)CN3CCC[C@@H]3CN3C(=S)NC[C@@H]3Cc3ccccc3)C(=S)N2CCc2ccccc2)cc1,nt,nt,nt,-8,nt
O=c1[nH]c2ccc(NCc3ccccc3OCc3ccc(Cl)cc3)cc2[nH]1,36,72*,24,-2,-72
COc1ccc(C(=O)NC(=S)Nc2ccc(CN3CCCCC3)cc2)cc1Cl,13,2,59*,-1,-2
O=C(O)c1ccc(-n2ncc3c2/C(=C/c2cccc([N+](=O)[O-])c2)CC3)cc1,138*,nt,-3,?,nt
O=C(c1ccccn1)N(Cc1ccco1)C1(C(=O)NC2CCCC2)CCCCC1,nt,-39,61*,0,39
COc1cc(C(=O)NC(=S)Nc2ccc(N3CCCC3)cc2)cc(OC)c1OC,-9,75*,-4,0,-75
O=[N+]([O-])c1cc(Cl)ccc1-c1nc(-c2ccncc2)no1,-1,3,20,7,-4
COc1ccc(C2=Nc3ccccc3N(C(=O)c3ccc4ncccc4c3)C2C(=O)NC(C)(C)C)cc1 (stereo not given),nt,nt,nt,34*,nt
O=C(CN1CCCc2ccccc21)N/N=C/c1c(O)ccc2ccccc12,-18,-195,4,2,195*
COC(=O)C1=C(C)N(C)C(=NCc2ccc(C(F)(F)F)cc2)NC1c1cccc(F)c1 (stereo not given),nt,nt,nt,-4,nt
CC(=O)N(C)C[C@@H]1Oc2cc(Br)ccc2S(=O)(=O)N([C@H](C)CO)C[C@@H]1C,nt,nt,nt,-1,nt
Clc1ccc(-c2nnc(-c3ccco3)o2)cc1,59,-8,nt,38*,8
Cc1cc(C)n(CC(=O)N/N=C/c2cc(Br)cc([N+](=O)[O-])c2O)n1,8,-16,-21,-2,16
CCOC(=O)Cc1csc2nc(-c3ccccc3)nn12,6,2,4,1,-2
COc1ccc(-c2cn(Cc3ccc(C)cc3)nn2)cc1,86*,-27,24,29,27
COc1ccc(O)c(/C=N/Nc2nc3ccccc3[nH]2)c1,-4,-13,236*,6,13
CN(C)CCCN=c1cc(-c2ccccc2)oc2ccc(Cl)cc12,84*,-13,nt,12,13
Cc1ccc(N=C2SC(C(=O)O)CC(=O)N2C)cc1C (stereo not given),6,-18,-18,9,18
O=C(Nc1cccc(O)c1)c1noc2c1CCc1ccccc1-2,15,23,15,nt,-23
C[C@@H]1CN([C@@H](C)CO)C(=O)Cc2cc(NC(=O)Nc3ccc(C(F)(F)F)cc3)ccc2O[C@@H]1CN(C)S(=O)(=O)c1ccc(Cl)cc1,-43,-90,nt,-20,90*
O=C(N[C@@H](Cc1cccnc1)C(=O)N1CCC[C@H]1C(=O)NCCc1ccccc1Cl)C1CC1,nt,nt,nt,-1,nt
CN(C)CCN1CCN(C(c2ccnc3ccccc23)c2nnnn2-c2ccc3c(c2)OCCO3)CC1 (stereo not given),nt,nt,nt,-1,nt
SMILES,MITF act,SR-BI DiI inh,HSF-1 act,Wnt act,SR-BI DiI-HDL act
O=c1[nH][nH]c2cc(=O)n(-c3cccc(C(F)(F)F)c3)nc12,6,-10,52*,-2,10
Cc1cc(=O)oc2cc(OCC(=O)Nc3nccs3)ccc12,53,-10,?,38*,10
COc1ccc2oc(=N)c(C(=O)Nc3ccc(F)cc3)cc2c1,43,25,-5,4,-25
Nc1cc(N)nc(SCCOc2ccccc2F)n1,59,-24,66*,18,24
COc1ccc(Br)cc1Cn1nnc(C(=O)Nc2ccc3c(c2)OCCO3)c1N,-1,23,-18,-2,-23
O=C(Nc1ccc2c(c1)OCO2)c1ccccc1,58,-8,58*,20,8
